LANA-H2B inh: blocks KSHV LANA binding to histone H2A/H2B | cell-free LANA-H2A/H2B peptide, fluorescence polarization | 0.6% of 320,000 active | AID 2629 | Q9QR71 | inhibition, % (no concentration beside the values); in the data active means inhibition mostly above about 10%, no sharp cut-off; inactive means mostly below about 6.7%
Pemphigus Ab inh: blocks pemphigus antibody binding to human desmoglein-3 | AID 588358 | binding (percent of control), % at 10 µM | 0.48% of 310,000 active | P32926 | DSG3-coupled beads, scFv-anti-DSG3-GFP binding, flow cytometry; stronger effect = lower value;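 active means binding more than 3 SD below its plate's average and above zero; inconclusive means below that plate limit but binding exactly zero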;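 further: hits lower antibody fragment binding to DSG3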
Target sequence (P32926 whole entry, looked up, the tested form may be a part): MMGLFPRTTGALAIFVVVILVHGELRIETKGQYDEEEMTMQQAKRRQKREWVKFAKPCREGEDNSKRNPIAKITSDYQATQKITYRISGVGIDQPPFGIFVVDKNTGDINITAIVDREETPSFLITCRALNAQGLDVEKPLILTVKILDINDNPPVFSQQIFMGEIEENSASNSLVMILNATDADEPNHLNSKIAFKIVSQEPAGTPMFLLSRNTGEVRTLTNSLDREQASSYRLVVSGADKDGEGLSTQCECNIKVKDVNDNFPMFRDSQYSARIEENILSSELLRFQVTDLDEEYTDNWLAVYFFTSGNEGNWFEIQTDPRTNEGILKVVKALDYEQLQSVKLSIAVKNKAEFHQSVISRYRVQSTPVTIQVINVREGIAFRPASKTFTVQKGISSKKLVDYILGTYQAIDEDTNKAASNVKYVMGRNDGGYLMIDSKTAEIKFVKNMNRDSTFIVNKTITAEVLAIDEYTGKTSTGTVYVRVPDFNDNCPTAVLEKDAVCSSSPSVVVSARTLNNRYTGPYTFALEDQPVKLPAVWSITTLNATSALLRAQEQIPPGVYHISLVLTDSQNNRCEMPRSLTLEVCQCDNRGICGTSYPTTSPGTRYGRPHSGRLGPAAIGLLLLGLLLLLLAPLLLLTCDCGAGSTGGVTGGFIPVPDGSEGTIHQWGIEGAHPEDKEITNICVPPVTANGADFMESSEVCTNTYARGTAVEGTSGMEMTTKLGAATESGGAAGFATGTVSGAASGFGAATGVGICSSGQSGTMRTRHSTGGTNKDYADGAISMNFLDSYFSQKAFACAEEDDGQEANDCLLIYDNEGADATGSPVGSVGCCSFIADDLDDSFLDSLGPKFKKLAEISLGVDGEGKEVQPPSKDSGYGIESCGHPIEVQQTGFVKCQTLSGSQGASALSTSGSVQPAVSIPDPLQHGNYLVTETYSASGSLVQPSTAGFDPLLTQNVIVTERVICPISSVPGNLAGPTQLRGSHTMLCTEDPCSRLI
T cell HTS: T cell immune modulation candidate; response (vesicle binding), % at 7 µM; 0.068% of 330,000 active; 2C CD8+ T cell-vesicle binding, flow cytometry; stronger effect = lower value;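 active means response, share of CD8 T cells binding vesicles, and their 90th percentile fluorescence all below set limits, cut at about 80% in these data, passing the limit was not always enough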;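 further: values below 100% mean blocked vesicle binding to the CD8+ T cells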
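Test system: purified 2C TCR transgenic mouse naive CD8+ T cells. Probe or stimulus: QL9-peptide-loaded Drosophila micro-vesicles bearing Ld, ICAM-1 and B7-1. Incubation: binding step 1.5 h, 37 °C, antibody labelling 20 min, ice. Measured by: flow cytometry of vesicle-bound cells.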
HDAC3 inhib: human HDAC3 inhibition. recombinant HDAC3, fluorogenic peptide/trypsin coupled, fluorescence. AID 2718. inhibition, % at 8.3 µM. 0.15% of 320,000 active; in the data active means inhibition above about 26%, passing the limit was not always enough; inconclusive means no clear call, values can overlap the other calls
Arr AP2 block: human beta-arrestin and AP2 interaction inhibition | FITC-arrestin peptide / GST-AP2 beads, flow cytometry; AP2 beta2 appendage carries R879A mutation | inhibition, % at 10 µM | 0.31% of 340,000 active | AID 504490;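 active means inhibition above a set limit, near 3 SD of compounds lacking own fluorescence, cut at about 54% in these data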
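System: GST-AP2 R879A glutathione beads. Medium: PBS with 0.05% Tween 20 and 0.1% BSA. Also added: FITC-arrestin peptide, 50 nM. Incubation: 12 min plus 1 h, RT. Measured by: high-throughput flow cytometry of beads, ex 488, em 535 nm. Evaluation: percent drop in bead-associated FITC signal.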
Numbers stand for hits; n = inactive; u = inconclusive; x = no result given; + = active, no number. Only some compounds are listed: those with a hit (about 1.5% of all), similar ones and a draw of the others.

SMILES | LANA-H2B inh | Pemphigus Ab inh | T cell HTS | HDAC3 inhib | Arr AP2 block
COc1ccc(NC(=O)NS(=O)(=O)c2ccc(C)cc2)cn1 | 68 | n | n | n | n
CCN(CC)C(=O)C1=C(C)N(CCC2=CCCCC2)C(=O)C(CC(=O)NCc2cccc3ccccc23)C1 (stereo not drawn) | x | n | x | x | x
COc1ccccc1-c1cc(C(=O)NCCc2ccccc2)no1 | n | n | n | n | n
CN1OC[C@@H]2CN(C(=O)C(C)(C)C)[C@H](c3ccc(-c4cc5ccccc5o4)cc3)C[C@@H]21 | x | 60.9 | x | x | x
COc1cccc(C(=O)O/N=C(\N)c2ccccn2)c1OC | n | n | n | n | n
COCCc1nc2ccc(C(=O)N3CCCCC3COC)cc2o1 (stereo not drawn) | n | n | n | u | n
Cc1ccc(/C=C2/SC(=S)N(C3CCCCC3)C2=O)o1 | n | n | n | n | 62
CCOCCCNC(=S)N(CCN(C)C)Cc1cc2cc3c(cc2[nH]c1=O)OCCO3 | n | n | n | 34.8 | n
O=C1c2ccccc2NC(c2ccc(F)cc2)N1Cc1ccccc1 (stereo not drawn) | n | n | n | n | n
O=C(COC(=O)COc1ccc(Cl)cc1Br)NC1CC1 | n | n | n | n | n
Cc1cc(OCC(=O)NC(Cc2ccc(Cl)cc2)C(=O)O)c2c(C)c(C)c(=O)oc2c1 (stereo not drawn) | n | x | n | n | n
COc1ccccc1C(=O)NCCC(=O)N(C)CC(=O)Nc1ccccc1Br | n | n | n | n | n
COc1ccc(Nc2nc(C)cc(C)c2C#N)cc1OC | n | 12 | n | n | n
CNC(=O)CN(C)S(=O)(=O)c1ccc(F)cc1 | n | 79.3 | n | n | n
CCC(C)NC(=O)CN1c2cccc3cccc(c23)S1(=O)=O (stereo not drawn) | n | n | n | n | n
COc1ccc(N2CSC3=C(C#N)C(c4ccc(OC)c(OC)c4)CC(=O)N3C2)c(OC)c1 (stereo not drawn) | n | n | n | 40 | n
CCOC(=O)C1CCN(C(=O)CN2C(=O)c3ccccc3S2(=O)=O)CC1 | x | n | 0.0 | x | n
O=C(NC1CCCC1)C1CC(c2ccc(F)cc2)=NO1 (stereo not drawn) | n | n | 0.0 | n | n
CNC[C@@H]1Oc2ccc(NS(=O)(=O)c3ccc(OC)cc3)cc2CC(=O)N([C@H](C)CO)C[C@@H]1C | n | n | n | n | n
Cc1nc2cc(N3CCOCC3)c(NC(=O)C3CC3)cc2c(=O)n1Cc1ccccc1 | 56 | n | n | n | n
O=C(Nc1cc(S(=O)(=O)N2CCCCCC2)ccc1OCC(F)(F)F)c1ccc(=O)[nH]c1 | n | x | n | n | n
C[C@H]1C[C@H]2[C@@H]3CCC4=CC(=O)C=C[C@]4(C)[C@@]3(Cl)[C@@H](O)C[C@]2(C)[C@@]1(O)C(=O)CO | n | -13.1 | n | n | n
COc1ccc(CCNC(=S)NCCc2ccc(OC)c(OC)c2)cc1OC | n | n | 66 | n | n
COc1cccc(/C=C/C(=O)OCC(=O)N2CCCC2)c1OC | n | n | n | n | n
CCOC(=O)C(C(C)=O)C(c1ccc(OC)cc1)C(C(C)=O)C(=O)OCC (stereo not drawn) | n | n | n | n | n
SMILES | LANA-H2B inh | Pemphigus Ab inh | T cell HTS | HDAC3 inhib | Arr AP2 block
O=C(NCc1ccc(F)cc1)c1cc(S(=O)(=O)N2CCCCC2)ccc1Cl | 79 | x | n | n | n
CCc1nn(CCCC(=O)NC2CCCCC2C)c(=O)c2cc3occc3n12 (stereo not drawn) | x | n | x | x | x
O=C(C1CCN(S(=O)(=O)c2ccccc2F)CC1)N1CCN(Cc2ccc3c(c2)OCO3)CC1 | n | n | n | n | n
Cc1ccc2c(c1)N(CC(=O)Nc1ccccc1F)C(=O)C(C)O2 (stereo not drawn) | x | n | x | x | n
CCN1CCS/C1=C/C=C/C1=[N+](CC)CCS1 | n | n | n | 35.7 | n
CCc1cccc(NC(=O)CSC2=NS(=O)(=O)c3ccccc32)c1 | n | n | n | 36.3 | n
COc1ccc2c(COC(=O)[C@@H]3CCCN3S(=O)(=O)c3ccc(Cl)cc3)cc(=O)oc2c1 | x | n | x | x | n
CN(CC(=O)OCC(=O)NCc1ccccc1)S(=O)(=O)c1ccc(F)cc1 | + | u | n | n | n
CC(=O)Nc1ccc(NC(=S)NC(=O)c2ccc(-c3ccccc3)cc2)cc1 | n | 70.9 | n | n | n
CCOC(=O)N1CCN(S(=O)(=O)c2c[nH]c(C(=O)OC)c2)CC1 | n | x | n | n | n

High-throughput results as filed in PubChem.
